Our source for the inhibition values is PubChem BioAssay AID720543 (The Scripps Research Institute Molecular Screening Center, 2013).

Where “and” joins values, the source holds several entries; their conditions need not be identical. Equal entries are not always repeated. About 2,000 (0.54%) of roughly 370,000 compounds were called active.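 Rule for the calls: active = inhibition exceeding the mean over every tested compound plus 3 SD (cut at about 30% in these data); inactive = the rest.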 The full list was thinned out, with actives kept by preference. Some structures have more than one record in an assay (separate samples or runs), and their calls can disagree.

Sequence of (Lyso)-N-acylphosphatidylethanolamine lipase (Mus musculus) (Q8VD66 whole entry, looked up): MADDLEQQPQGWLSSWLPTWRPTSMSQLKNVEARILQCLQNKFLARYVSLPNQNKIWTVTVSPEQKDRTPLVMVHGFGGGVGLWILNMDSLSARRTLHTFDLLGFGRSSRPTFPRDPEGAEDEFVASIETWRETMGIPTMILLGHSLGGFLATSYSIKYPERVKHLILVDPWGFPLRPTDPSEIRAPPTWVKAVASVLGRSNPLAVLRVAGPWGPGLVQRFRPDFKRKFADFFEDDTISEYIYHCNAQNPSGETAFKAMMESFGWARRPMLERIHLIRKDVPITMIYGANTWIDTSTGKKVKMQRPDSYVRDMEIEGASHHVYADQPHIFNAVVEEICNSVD

The target in this test is (Lyso)-N-acylphosphatidylethanolamine lipase (Mus musculus) (UniProt Q8VD66). The experiment in a line: ABHD4 inhibitors, primary screen, biochemical, fluorescence polarization, mouse (AID 720543).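 Note: 0% = plate median of compound wells and 100% = S159A mutant with DMSO.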 The following applies: purified mABHD4, FP-Rh probe fluorescence polarization; at 8.92 µM; stronger effect = higher value. Summed up:
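assay system = mABHD4 protein | compound dosing = single nominal dose of 8.92 µM, 0.89% DMSO final | read-out basis = percent inhibition of probe binding, normalized to plate controls | schedule = Enzyme–compound pre-incubation 45 min, then probe 60 min, both 25 °C | detection = fluorescence polarization, excitation 525 nm, emission 598 nm, BODIPY TMR filters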
As to `CN1CCN(C(=O)c2cnn(-c3ccccc3)c2NC(=O)c2ccc([N+](=O)[O-])cc2)CC1`, the inhibition was -2.86% (inactive).
As to `CCOc1ccc2sc(NS(=O)(=O)c3ccc(N)cc3)nc2c1`, the inhibition was 16.3% (inactive).
Next, `O=C1CC[C@@]23CCCN2C(=O)CCC[C@H]3[C@H]1Cc1ccccc1`: -0.8% (inactive); `CC(=O)OCCN1CCCC12CCC(c1ccccc1)CC2` (centres undefined): 0.33% (inactive); `CN(C)c1ccc(NC(=O)NC2CCCCN(Cc3ccc(Cl)cc3)C2=O)cc1` (centres undefined): 14% (inactive).
Next, `CCn1c(SCC(=O)Nc2cccc(F)c2)nnc1-c1cc2cc(Br)ccc2o1`: -4.13% (inactive); `Cc1nc2cc(C(F)(F)F)ccc2n1CCNc1nc(-c2cc(Cl)c(N)c(Cl)c2)cs1`: 5.15% (inactive).
Next, `CC(=O)c1ccc(S(=O)(=O)NCC2CCN(C(=O)C(=O)c3cccs3)CC2)cc1`: -4.2% (inactive).
`COC(=O)[C@]12C[C@H](CC(=O)NCC34CC5CC(CC(C5)C3)C4)C(=O)N(Cc3ccc(Cl)cc3Cl)C1=C[C@H](COCc1ccccc1)O[C@@H]2C`: the inhibition was 2.69% (inactive).
Consider `O=C1CCC([N+](=O)[O-])C(c2ccccc2Br)N1` (centres undefined), for which the inhibition was -0.46% (inactive).
For `CCC(=O)Nc1ccc2c(c1)C(=O)N(C)[C@@H]1CC[C@@H](CC(=O)NCCc3ccccc3)O[C@H]1CO2`, the inhibition was -0.19% (inactive).
Then `CCOc1ccc2nc(Nc3nc4ccc(NC(C)=O)cc4s3)sc2c1`, with 35.1% (active).
Then `Cc1cc(NS(=O)(=O)c2ccc(NC(=O)CSc3nnc(-c4ccc(C(C)(C)C)cc4)n3Cc3ccco3)cc2)nc(C)n1`, with -7.09% (inactive); and `CCOC(=O)C1CCN(C(=O)c2oc3ccc(S(=O)(=O)N4CCCCCC4)cc3c2C)CC1`, with 6.37% (inactive).
Next, `CC(C)COC(=O)n1c(=O)oc2ccc(S(=O)(=O)N3CCCCC3)cc21`: 42.3% (active); `C#CCCN([C@H](C(=O)OC)C(C)C)S(=O)(=O)c1ccc(F)cc1Br`: -7.15% (inactive); `O=C(N/N=C/c1cccc([N+](=O)[O-])c1)C1CC(=O)N(c2ccc(Br)cc2)C1` (centres undefined): -2.95% (inactive).
Regarding `Cc1cc(NS(=O)(=O)c2ccc(NC(=O)CSc3nnc(SCc4ccc(F)cc4)s3)cc2)nc(C)n1`, the inhibition was -21.5% (inactive).
Then `Cc1ccc(NC2CCCN(C(=O)CCC3(C)CC3)C2)cc1C` (centres undefined), with 8.21% (inactive); and `Cc1c(NC(=O)C(=O)N/N=C/c2cccs2)c(=O)n(-c2ccccc2)n1C`, with 3.46% (inactive).
Then `COC(=O)C1=C(C)N(Cc2ccc(C(F)(F)F)cc2)C(=NCc2ccccc2)NC1c1ccccc1C(F)(F)F` (centres undefined), with 6.99% (inactive).
Next, `Cc1cccc(C(=O)NC(=S)N2CCN(c3ccc([N+](=O)[O-])cc3)CC2)c1`: -5.02% (inactive); `O=C(C1CCN(S(=O)(=O)c2ccc(Br)s2)CC1)N1CCN(c2ccccc2)CC1`: 1.42% (inactive).
`NC(N)=N/N=C/c1ccc(OCc2ccc(Cl)cc2Cl)cc1`: the inhibition was 31.7% (active).
Next, `CC(CNc1ccc([N+](=O)[O-])c2cccnc12)Nc1c([N+](=O)[O-])cc(C(F)(F)F)cc1[N+](=O)[O-]` (centres undefined): 3.66% (inactive).
Turning to `CC(C)(C)C(=O)OCc1nc(-c2ccc(O)c(O)c2)cs1`, the inhibition was 39.5% (active).
Then `CC(=O)N1N=C(c2ccncc2)OC1(Cc1ccccc1)Cc1ccccc1`, with -3.49% (inactive); and `Cc1ccc(S(=O)(=O)N(C)C)cc1NC(=O)c1n[nH]c(=O)c2ccccc12`, with -9.11% (inactive).
Next, `COC(=O)C1=C(C(=O)OC)C2C=C(C(C)C)C1C(=O)C2(C)O` (centres undefined): -1.36% (inactive); `Cc1c(CC(=O)N2CCN(C(=O)C3COc4ccccc4O3)CC2)c(=O)oc2c(O)c(O)ccc12` (centres undefined): 31.1% (active).
As for `COc1cccc(CSc2nnc(-c3cccnc3)n2Cc2ccccc2)c1`, the inhibition is 0.82% (inactive).
Next, `Cc1[nH]nc2c1C(c1ccc(Br)cc1)NC2=O` (centres undefined): 7.99% (inactive).
Consider `Cc1nc2ccc(C(=O)N3CCN(C(=O)C(C)(C)C)CC3)cc2n1C1CCCC1`, for which the inhibition is -2.14% (inactive).
Next, `Oc1ccc(CNc2ccccc2O)cc1`: 37.8% (active).
Next, `C/C(=N\NC(=O)c1ccc(C)cc1)C1C(=O)c2ccccc2C1=O`: 32.6% (active).
On to `CCOC(=O)C1=C(C)NC(SC)=NC1c1ccccc1` (centres undefined), for which the inhibition was 4.01% (inactive).
For `O=C(NCCCc1ccccc1)[C@H](Cc1ccccc1)NC1(C(=O)NCCc2c[nH]c3ccccc23)CCC1`, the inhibition was -14.2% (inactive).
Next, `Cc1ccc2c(C(=O)CN3CCCC3)c(C)[nH]c2c1`: 0.49% (inactive).
Next, `CC(=O)O[C@@]1(C(C)=O)CCC2[C@H]3C=C(C)C4=CC(=O)CC[C@@]4(C)C3CC[C@]21C` (some centres undefined): 5.34% (inactive); `Cc1cccc(C2C3=C(CCCC3=O)N=C3c4ccccc4C(=O)C32)c1` (centres undefined): 25.7% (inactive); `O=S1(=O)c2ccc(Br)cc2-n2nncc2CN1Cc1cccc(Cl)c1`: -5.52% (inactive).
Then `Nc1ccc(Nc2ccccc2)cc1`, with 46.5% (active); and `CS(=O)(=O)N1CCCC(C(=O)Nc2ccccc2C(F)(F)F)C1` (centres undefined), with -11.1% (inactive).
For the compound `Cc1ccc(S(=O)(=O)N2CCOCC2)cc1NC(=O)c1ccncc1`, the inhibition was -3.76% (inactive).
Then `O=C1C(=O)N(Cc2ccc(-c3ccsc3)cc2)c2ccc(OC(F)(F)F)cc21`, with 1.83% (inactive).
As to `Cc1ccc(Nc2ccccc2N)cc1`, the inhibition is 28.9% (inactive).
As for `Fc1cccc(Cc2noc(CN3CCN(c4cnccn4)CC3)n2)c1`, the inhibition is -0.5% (inactive).
For `CCC(=O)c1c(CC)c2n3c1=CC[C@H]3CC(Br)C=2` (some centres undefined), the inhibition was 3.54% (inactive).
Next, `COC(=O)CC1CCc2cc(C)cc(C(CC(C)C)NC(=O)[C@H](CC(C)C)NC(=O)OCc3ccccc3)c2O1` (some centres undefined): 1.24% (inactive).
`c1ccc2sc(NN=C3CCCC3)nc2c1`: the inhibition is 37.2% (active).
`C#CCN([C@H](C(=O)OC)C(C)CC)S(=O)(=O)c1ccccc1Br` (some centres undefined): the inhibition is -0.06% (inactive).
As for `Cc1ccc(NS(=O)(=O)c2ccc3c(c2)n(C)c(=O)c(=O)n3C)c(C)c1`, the inhibition is -1.8% (inactive).
Next, `O=C(CCCc1ccccc1)NCc1ccccc1`: -1.11% (inactive); `COCCCN(C(=O)CSCc1ccc(C)cc1)c1c(N)n(Cc2ccccc2)c(=O)[nH]c1=O`: 2.08% (inactive); `Cc1ccccc1CS(=O)(=O)Cc1ccc(C(=O)Nc2ccc(Cl)cc2)o1`: 1.54% (inactive).
Then `COc1cccc2c(C)c(C(=O)O)[nH]c12`, with 35.9% (active).
`CC1CCCN(S(=O)(=O)c2ccc(-c3ccc(=O)[nH]n3)o2)C1` (centres undefined): the inhibition was -2.46% (inactive).
With `Cc1cc(Cl)c(S(=O)(=O)Nc2ccc3c(c2)OCCO3)cc1OCC(N)=O`, the inhibition is -2.74% (inactive).
Then `CN1C(=O)c2cc(NS(C)(=O)=O)ccc2OC[C@@H]2O[C@@H](CC(=O)NCc3ccc(-c4ccccc4)cc3)CC[C@H]21`, with 3.8% (inactive).
Next, `CC(=O)Nc1ccc(S(=O)(=O)NC(C)C(=O)OCC(=O)NC2CCCC2)cc1` (centres undefined): -2.25% (inactive); `CCc1ccccc1NC(=S)Nc1cc(OC)c(NC(=O)C(C)C)cc1OC`: 33.4% (active); `O=C(/C=C/c1ccc([N+](=O)[O-])cc1)NCCSCc1ccco1`: -1.92% (inactive).
Next, `CCOc1ccc(Br)cc1CSC(=N)N`: 4.65% (inactive); `Cc1ccc(CN2CCCCC(NC(=O)C3CCCCC3)C2=O)cc1` (centres undefined): -4.62% (inactive).
Take `Cn1c(SCC(=O)N2CCOCC2)nnc1-c1ccc(NC(=O)c2ccccc2F)cc1`: the inhibition was 1.97% (inactive).
Take `Nc1[nH]c(C(=O)c2ccc(Br)cc2)c(-c2ccc3c(c2)OCO3)c1C(=O)NCCc1c[nH]c2ccccc12`: the inhibition is 48.9% (active).
Then `COCCCNC(=O)C[C@H]1C[C@@]2(C(=O)OC)C(=C[C@H](C(C)(C)C)O[C@@H]2C)N(Cc2ccc3c(c2)OCO3)C1=O`, with 1.21% (inactive).
On to `Oc1ccc(N=Cc2c(O)ccc3ccccc23)cc1`, for which the inhibition was 51.1% (active).
Next, `C[C@@H](NC(=O)OC(C)(C)C)c1nnc(S(=O)(=O)Cc2ccccc2)o1`: 11.2% (inactive); `Cc1ccccc1NC(=O)CSc1ccc2nnc(-c3ccccn3)n2n1`: 5.22% (inactive).
For `C=CCN1C(=O)[C@@H](CC(=O)NCCCOCCCC)[C@]2(C(=O)OCC)CCCCC/C=C/12`, the inhibition was -1.53% (inactive).
Then `CN1C(=O)C2CC(O)C(SC3CC4C(=O)N(C)C(=O)C4CC3O)CC2C1=O` (centres undefined), with 4.09% (inactive); and `CCOC(=O)C1CCN(C(=O)C2(NC(=O)Nc3cccc(F)c3)CCCCC2)CC1`, with -0.97% (inactive); and `NNc1nc2c(Cl)cccc2s1`, with 70.2% (active).
For the compound `COC(=O)[C@@]12CCCCC=C1N(CCc1ccc(Cl)cc1)C(=O)[C@H]2CC(=O)NCc1ccc(OC)c(OC)c1`, the inhibition is -1.49% (inactive).
Take `O=c1c2ccccc2ccc2ccc(P(=O)(O)O)cc12`: the inhibition is 12% (inactive).
For `COC(=O)C1CN(CC(C)C)CCS(=O)(=O)N1Cc1ccc(C)cc1` (centres undefined), the inhibition was 2.37% (inactive).
Then `COCCOC(=O)c1sc(=S)n(CCOC)c1N`, with 52.1% (active).
Next, `Cc1ccccc1NC(=O)C1CCN(c2ncccn2)CC1`: -7.6% (inactive); `CC1CN(Cc2nc3c(c(=O)n(C)c(=O)n3C)n2Cc2cccc(Cl)c2)CC(C)O1` (centres undefined): 4.39% (inactive).
On to `CCOC(=O)C[C@H]1c2ccc(C(F)(F)F)cc2S(=O)(=O)N1c1ccccc1`, for which the inhibition was -6.24% (inactive).
Then `CCN1C(=O)/C(=C2/Sc3ccccc3N2CCCS(=O)(=O)O)SC1=S`, with 9.75% (inactive) and 31.2% (active); and `O=C(Nc1ccc(Br)cc1)OCCN1C(=O)CCC12CCC(c1ccccc1)CC2` (centres undefined), with 0.58% (inactive); and `Cc1cc(C)c2nc3nc(C)cc(C)c3c(N)c2c1`, with -1.05% (inactive).
